Laboratory results as given in ChEMBL document CHEMBL1129955, “Structure-activity relationships of alkyl- and alkoxy-substituted 1,4-dihydroquinoxaline-2,3-diones: potent and systemically active antagonists for the glycine site of the NMDA receptor” (J Med Chem, 1997).

Key:
[1] = Selectivity index for the inhibition of NMDA receptors was estimated by dividing Kb AMPA by Kb NMDA
[2] = target: T1, Glutamate receptor ionotropic, AMPA (Rattus norvegicus) (UniProt P19491+P19492+P19493+P19490); test: Dissociation constant(Kb) for Ionotropic glutamate receptor AMPA was determined from inhibition of currents activated by 10(uM) AMPA in Xenopus oocytes expressing rat cerebral cortex poly(A)+ RNA; assay type: functional, cell-based; conditions: Oocyte
[3] = target: Glutamate receptor ionotropic, NMDA 1 (Rattus norvegicus, UniProt P35439); test: Potency for the N-methyl-D-aspartate glutamate receptor 1 glycine site by displacement of [3H]5,7-dichlorokynurenic acid (DCKA) binding in rat brain cortical membranes.; assay type: cell membranes, Membrane
Mus musculus = species on record: Mus musculus; test: Anticonvulsant activity was measured by mouse maximal electroshock (MES) assay.; assay type: functional
Summary of the method: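 Mice; compounds dissolved in 0.05 M Tris, given iv; tested at peak activity 2 min after injection (one compound with slower onset tested at 15 min). Maximal electroshock seizure protection scored; ED50 by Litchfield and Wilcoxon analysis.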

[4] = Partition coefficient (logP); assay type: physicochemical; conditions: octanol/water
[5] = target: T1, Glutamate receptor ionotropic, AMPA (Rattus norvegicus); test: Dissociation constant(Kb) for Ionotropic glutamate receptor AMPA as inhibition of currents activated by 10 uM AMPA in Xenopus oocytes expressing rat cerebral cortex poly(A)+ RNA; assay type: functional, cell-based; conditions: Oocyte

SMILES	IC50 [3] [nM]	also measured
Cc1c(C#N)cc2nc(O)c(O)nc2c1[N+](=O)[O-]		Selectivity index [1]: 20; Kb [2]: 590 nM
COc1c(Cl)cc2[nH]c(=O)c(=O)[nH]c2c1[N+](=O)[O-]	150	
CCc1cc2[nH]c(=O)c(=O)[nH]c2cc1Cl	1400	
N#Cc1cc([N+](=O)[O-])c2[nH]c(=O)c(=O)[nH]c2c1	2800	
CCOc1c(F)cc2nc(O)c(O)nc2c1[N+](=O)[O-]	3600	
O=[N+]([O-])c1c(Br)c(Br)cc2nc(O)c(O)nc12	20	ED50 (Mus musculus): 7.3 mg/kg; logP [4]: 0.74
O=c1[nH]c2cc3c(c([N+](=O)[O-])c2[nH]c1=O)CCC3	3100	
COc1cc2nc(O)c(O)nc2cc1Br	1000	
CCc1cc2[nH]c(=O)c(=O)[nH]c2c([N+](=O)[O-])c1CC	160	
COc1cc2[nH]c(=O)c(=O)[nH]c2c(OC(C)=O)c1OC	53000	
O=[N+]([O-])c1c(OCCCc2ccccc2)c(F)cc2nc(O)c(O)nc12	4000	
COc1c(F)cc2[nH]c(=O)c(=O)[nH]c2c1[N+](=O)[O-]	1900	
CCc1cc2[nH]c(=O)c(=O)[nH]c2cc1CC	1800	
COc1c(Br)cc2[nH]c(=O)c(=O)[nH]c2c1[N+](=O)[O-]	64	
Cc1c(Br)cc2nc(O)c(O)nc2c1[N+](=O)[O-]	8.7	ED50 (Mus musculus): 2 mg/kg; logP [4]: 0.61
Cc1cc2nc(O)c(O)nc2c([N+](=O)[O-])c1Cl	45	ED50 (Mus musculus): 1.9 mg/kg; logP [4]: 0.44
O=c1[nH]c2cc(Cl)c(Cl)c([N+](=O)[O-])c2[nH]c1=O [LICOSTINEL]	5.9	ED50 (Mus musculus): 4 mg/kg; logP [4]: 0.21
CCc1cc2nc(O)c(O)nc2c([N+](=O)[O-])c1Cl	29	ED50 (Mus musculus): 4.5 mg/kg; logP [4]: 0.92
O=[N+]([O-])c1c2c(cc3nc(O)c(O)nc13)CCC2		Selectivity index [1]: 20; Kb [2]: 17000 nM
COc1cc2[nH]c(=O)c(=O)[nH]c2cc1OC	17000	
Cc1c(Cl)cc2nc(O)c(O)nc2c1[N+](=O)[O-]		ED50 (Mus musculus): 1.2 mg/kg; Selectivity index [1]: 440; Kb [5]: 3500 nM
Cc1cc([N+](=O)[O-])c2[nH]c(=O)c(=O)[nH]c2c1	9300	
COc1cc2[nH]c(=O)c(=O)[nH]c2c(O)c1OC	17000	
Cc1c(Cl)cc2nc(O)c(O)nc2c1N	150	
CCCCOc1c(F)cc2nc(O)c(O)nc2c1[N+](=O)[O-]	4300	
Cc1c(F)cc2nc(O)c(O)nc2c1[N+](=O)[O-]	95	ED50 (Mus musculus): 1.8 mg/kg; logP [4]: 0.08
CCc1c(Cl)cc2nc(O)c(O)nc2c1[N+](=O)[O-]	130	

Now from value to molecule, other results behind:

IC50 [3] [nM]	SMILES	also measured
> 100000	Oc1nc2cc3c(cc2nc1O)OCO3	
3300	Cc1cc2[nH]c(=O)c(=O)[nH]c2cc1C	
82	CCc1cc2nc(O)c(O)nc2c([N+](=O)[O-])c1Br	ED50 (Mus musculus): 11 mg/kg; logP [4]: 1.04
640	CCSc1c(Cl)cc2nc(O)c(O)nc2c1[N+](=O)[O-]	
29	Cc1cc2nc(O)c(O)nc2c([N+](=O)[O-])c1C	ED50 (Mus musculus): 2.6 mg/kg; Selectivity index [1]: 79; logP [4]: 0.58; Kb [5]: 3100 nM
16000	O=c1[nH]c2cc3ccccc3cc2[nH]c1=O	
4.7	Cc1c(Cl)cc2[nH]c(=O)c(=O)[nH]c2c1[N+](=O)[O-]	logP [4]: 0.49
15000	Oc1nc2cc3c(cc2nc1O)CCC3	
73	Cc1c(C#N)cc2[nH]c(=O)c(=O)[nH]c2c1[N+](=O)[O-]	
> 100000	Oc1cc2nc(O)c(O)nc2cc1O	
11000	Nc1c(F)cc2nc(O)c(O)nc2c1[N+](=O)[O-]	
780	Cc1cc2nc(O)c(O)nc2cc1Cl	
